Measured values of several laboratories.
Lines come from different studies, so protocols differ.
Cell line: HCT-116
Read-out: cell growth or viability

O=C(/C=C/c1ccc(O)c(O)c1)O[C@@H]1C[C@](O)(C(=O)O)C[C@@H](O)[C@H]1O — IC50 (WST-1; 48 h): 27.9 µM
CSc1nc(/N=C/c2cc(Br)ccc2O)n(-c2ccc(C(=O)O)cc2)n1 — IC50 (MTT): 59.4 µM
CCN(CC)C(=S)NC(=O)c1ccc2ccccc2c1 — IC50 (48 h): 5.07 µM
CC1=C(O)C(=O)C=C2C1=CC=C1[C@@]2(C)CC[C@@]2(C)[C@@H]3C[C@](C)(C(=O)OCCCBr)CC[C@]3(C)CC[C@]12C — IC50 (MTT; 48 h): 0.52 µM
CCOC(=O)/C=C1\S/C(=N\C(=O)c2ccc3ccccc3c2)N(C2CCCCC2)C1=O — IC50 (48 h): 11.4 µM
CC(C)[C@H](N)c1nc2cc(-c3ccncc3F)sc2c(=O)[nH]1 — IC50 (MTT): 0.158 µM
CSc1nc(NC(=S)NCCc2ccccc2)n(-c2ccc(C(=O)O)cc2)n1 — IC50 (MTT): 45.8 µM
Cc1c(OCC(F)(F)F)ccnc1COc1ccc(NC(=O)Nc2ccc(F)cc2)cc1 — IC50 (MTT; 72 h): 6.35 µM
COC(=O)c1cc2ccc(O)cc2oc1=O — IC50 (MTT; 36 h): > 20 µM
c1ccc(C[n+]2cn(COC3CCCCC3)c3ccccc32)cc1 — IC50 (MTT; 72 h): 44.2 µM
COc1cccc2c1C(=O)c1c(O)c3c(c(O)c1C2=O)C[C@@](O)(C(=O)CO)C[C@@H]3O[C@H]1C[C@H](N)[C@H](O)[C@H](C)O1 — IC50 (MTT): 64 µM
CC1=C(O)C(=O)C=C2C1=CC=C1[C@@]2(C)CC[C@@]2(C)[C@@H]3C[C@](C)(C(=O)OCCCCCCCO)CC[C@]3(C)CC[C@]12C — IC50 (MTT; 48 h): 0.93 µM
CSc1nc(/N=C/c2cc([N+](=O)[O-])ccc2O)n(-c2ccc(C(=O)O)cc2)n1 — IC50 (MTT): 60.3 µM
CCCCCCCCCCONC(N)=O — IC50 (imaging): > 600 µM
COc1ccnc(COc2ccc(NC(=O)Nc3ccc(Cl)c(C(F)(F)F)c3)cc2)c1OC — IC50 (MTT; 72 h): 18.1 µM
COc1cccc2c1C(=O)c1c(O)c3c(c(O)c1C2=O)C[C@@](O)(C(=O)CO)C[C@@H]3O[C@H]1C[C@H](N)[C@H](O)[C@H](C)O1 — IC50 (SRB): 57.8 µM
O=C(Nc1nnc(-c2cc3ccccc3[nH]2)s1)c1cc2c([nH]c3ccccc32)c(-c2ccc(F)cc2)n1 — IC50 (MTT; 72 h): 6.22 µM
COc1cc(Nc2nccc(-c3cnn4nc(OC)ccc34)n2)cc(C(F)(F)F)c1 — IC50 (ATP luminescence): 0.55 µM
COc1ccnc(COc2ccc(NC(=O)Nc3ccc(Cl)cc3)cc2)c1OC — IC50 (MTT; 72 h): 12.8 µM
Cc1cc(C)n(-c2nc(Nc3ccc(Cl)cc3)nc(-n3nc(C)cc3C)n2)n1 — IC50 (MTT; 72 h): 11 µM
O=C(O)C[C@H](O)C[C@H](O)/C=C/c1c(C2CC2)nc2ccccc2c1-c1ccc(F)cc1 — IC50 (SRB; 72 h): 7.46 µg/mL
CCC[C@H](Nc1nc(-c2ccc(NC(=O)NCC)c(OC)c2)ncc1C)c1cccnc1 — IC50 (fluorescence; 72 h): 0.0477 µM
CCn1c(-c2nnc(NC(=O)c3cc4c([nH]c5ccccc54)c(-c4cc(OC)c(OC)c(OC)c4)n3)s2)cc2ccccc21 — IC50 (MTT; 72 h): 18.7 µM
COc1cc(OC)c(/C=C/S(=O)(=O)Nc2ccc(OC)c(N)c2)c(OC)c1 — IC50 (trypan blue; 96 h): 0.004 µM
C=CC(=O)N1CCC[C@@H](n2nc(-c3ccc(Oc4ccccc4)cc3)c3c(N)ncnc32)C1 — IC50: > 10 µM
COc1cc([C@@H]2c3cc4c(cc3[C@@H](O[C@@H]3O[C@@H]5CO[C@@H](C)O[C@H]5[C@H](O)[C@H]3O)[C@H]3COC(=O)[C@H]23)OCO4)cc(OC)c1O — IC50 (MTS; 72 h): 18.3 µM
COCCCOc1ccnc(COc2ccc(NC(=O)Nc3ccc(OC)cc3)cc2)c1C — IC50 (MTT; 72 h): 12.7 µM
O=c1cc(-c2ccc(O)c(O)c2)oc2cc(O)cc(O)c12 — IC50 (WST-1; 48 h): 11.1 µM
CS(=O)(=O)c1nc(N)n(-c2ccc(C(=O)O)cc2)n1 — IC50 (MTT): 48.5 µM
Cc1ccc([P+](CCCCCCCCCCONC(N)=O)(c2ccc(C)cc2)c2ccc(C)cc2)cc1 — IC50 (imaging): 3.7 µM
COc1ccc(NC(=O)Nc2ccc(OCc3nccc(OC)c3OC)cc2)cc1 — IC50 (MTT; 72 h): 13.1 µM
CC1=C(O)C(=O)C=C2C1=CC=C1[C@@]2(C)CC[C@@]2(C)[C@@H]3C[C@](C)(C(=O)OCCCCCCO)CC[C@]3(C)CC[C@]12C — IC50 (MTT; 48 h): 0.53 µM
O=C(Nc1nnnn1C1CCCCC1)c1ccc2ccccc2c1 — IC50 (48 h): 3.06 µM
O=c1cc(CCl)c2c(O)cc(O)cc2o1 — IC50 (MTT; 36 h): > 20 µM
Cc1c(OCC(F)(F)F)ccnc1COc1ccc(NC(=O)Nc2ccc(Cl)cc2)cc1 — IC50 (MTT; 72 h): 3.9 µM
COc1cc([C@@H]2c3cc4c(cc3[C@@H](O[C@@H]3O[C@@H]5CO[C@@H](C)O[C@H]5[C@H](O)[C@H]3O)[C@H]3COC(=O)[C@H]23)OCO4)cc(OC)c1O — IC50 (MTS; 48 h): 23.3 µM
CC(=O)Oc1ccc2c(CSC(C)=O)cc(=O)oc2c1 — IC50 (MTT; 36 h): > 20 µM
Cn1c(-c2nnc(NC(=O)c3cc4c([nH]c5ccccc54)c(-c4ccc(F)cc4)n3)s2)cc2ccccc21 — IC50 (MTT; 72 h): 14.3 µM
COc1ccc(NC(=O)Nc2ccc(OCc3ncc(C)c(OC)c3C)cc2)cc1 — IC50 (MTT; 72 h): > 100 µM
O=Cc1ccc(CO)o1 — IC50 (WST-1; 48 h): 83.1 µM
c1ccc2cc(-c3nnc(NC4CCCCC4)[nH]3)ccc2c1 — IC50 (48 h): 2.53 µM
COc1ccc(NC(=O)Nc2ccc(OCc3nccc(OCC(F)(F)F)c3C)cc2)cc1 — IC50 (MTT; 72 h): 19.2 µM
Cc1c(O)ccc2ccc(=O)oc12 — IC50 (MTT; 36 h): > 20 µM
O=C(NC(=S)N1CCCCC1)c1ccc2ccccc2c1 — IC50 (48 h): 9.12 µM
CC1=C(O)C(=O)C=C2C1=CC=C1[C@@]2(C)CC[C@@]2(C)[C@@H]3C[C@](C)(C(=O)OCCCN4C(=O)C5C=CC=CC5C4=O)CC[C@]3(C)CC[C@]12C (some centres unmarked) — IC50 (MTT; 48 h): 0.64 µM
CCNC(=S)NC(=O)c1ccc2ccccc2c1 — IC50 (48 h): 4.14 µM
CC[C@H](C)C(=O)O[C@H]1CCC=C2C=C[C@H](C)[C@H](CC[C@@H]3C[C@@H](O)CC(=O)O3)[C@H]21 — IC50 (SRB; 72 h): 4.57 µg/mL
